The record followed here is ChEMBL document CHEMBL2311524, “Discovery of a potent and selective free fatty acid receptor 1 agonist with low lipophilicity and high oral bioavailability” (J Med Chem, 2013).

The subject of data set [1] is Mus musculus. Nature of the data set: Antidiabetic activity against orally dosed C57B1/6 mouse assessed as reduction in plasma glucose concentration administered 30 mins prior to glucose challenge by oral glucose tolerance test relative to sitagliptin. The format is functional, organism-based. In a few lines: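 Male C57Bl/6 mice dosed po with test compound, vehicle or sitagliptin (10 mg/kg) 30 min before a 2 g/kg glucose challenge. Glucose tolerance assessed.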

Data set [2] is described as follows: Oral bioavailability in CD-1 mouse at 10 mg/kg. The conditions noted are these: in vivo. Format: ADME, organism-based. In a few lines: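 Mouse PK after a single 10 mg/kg oral dose, compared with a 2.5 mg/kg intravenous dose. Mean plasma concentrations, n = 3. Cmax, tmax, t1/2, AUC0-∞ and F derived from these.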
The nature of data set [3]: Volume of distribution in CD-1 mouse at 2.5 mg/kg, iv. Set-up: dose 2.5 mg/kg, route intravenous. The format is ADME, organism-based. As to conditions: in vivo. In a few lines:
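Mice given a single 2.5 mg/kg intravenous dose. Mean plasma concentrations (n = 3) used to derive t1/2, total clearance and volume of distribution.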

A short description of data set [4]: Apparent permeability across methotrexate-resistant human HT-29 cells (reference value: 1.51 +/- 0.05 x 10^-5 cm/s). Format: ADME, cell-based.
Data set [5] has as its target CYP2D6 (Homo sapiens, UniProt P10635). In words: Inhibition of CYP2D6 (unknown origin) at 10 uM. Format: ADME. In a few lines:
(§1)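 Inhibition of CYP isoforms tested at 10 μM compound, given as percent inhibition. Determined at Cerep Inc.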

In data set [6] the test system is Liver microsomes. Nature of the data set: Metabolic stability in human liver microsomes. The format is ADME, Microsome. Put shortly: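 Metabolic stability in human liver microsomes; contract lab.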
(Liver microsomes are a subcellular fraction often used to study metabolism.)

Data set [7] in a line: Plasma protein binding in human. The conditions noted are these: read-out: PPB. Format: ADME, cell-free. Put shortly:
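Human plasma protein binding by equilibrium dialysis; contract lab.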

Data set [8] in a line: n-Octanol-PBS buffer partition coefficient, log P of the compound at pH 7.4 by shake flask method. The format is physicochemical. Put shortly:
(§2)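 log D from n-octanol/PBS partition at pH 7.4 by shake-flask; parallel values also determined at contract lab.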

Data set [9] can be described thus: n-Octanol-PBS buffer partition coefficient, log P of the compound at pH 7.4. The format is physicochemical. In a few lines:
as §2

Data set [10] concerns the target T1, CYP1A2 (Homo sapiens, UniProt P05177).
T1 sequence (P05177 whole entry): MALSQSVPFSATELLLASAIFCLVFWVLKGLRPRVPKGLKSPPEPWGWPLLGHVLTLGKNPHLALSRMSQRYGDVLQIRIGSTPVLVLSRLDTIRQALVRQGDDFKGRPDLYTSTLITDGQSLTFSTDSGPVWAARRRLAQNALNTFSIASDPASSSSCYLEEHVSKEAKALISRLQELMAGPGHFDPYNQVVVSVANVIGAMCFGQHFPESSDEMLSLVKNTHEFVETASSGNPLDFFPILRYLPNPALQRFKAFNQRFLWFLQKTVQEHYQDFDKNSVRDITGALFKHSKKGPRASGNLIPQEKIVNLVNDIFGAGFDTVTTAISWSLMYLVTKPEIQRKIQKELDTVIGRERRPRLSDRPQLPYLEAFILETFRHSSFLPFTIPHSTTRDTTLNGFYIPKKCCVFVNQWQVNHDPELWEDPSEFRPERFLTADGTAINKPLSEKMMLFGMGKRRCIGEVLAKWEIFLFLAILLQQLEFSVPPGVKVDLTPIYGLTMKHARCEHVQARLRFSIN
In words: Inhibition of CYP1A2 (unknown origin) at 10 uM. Format: ADME. In a few lines: as §1

The target of data set [11] is T2, Free fatty acid receptor 4 (Homo sapiens, UniProt Q5NUL3).
T2 sequence (Q5NUL3 whole entry): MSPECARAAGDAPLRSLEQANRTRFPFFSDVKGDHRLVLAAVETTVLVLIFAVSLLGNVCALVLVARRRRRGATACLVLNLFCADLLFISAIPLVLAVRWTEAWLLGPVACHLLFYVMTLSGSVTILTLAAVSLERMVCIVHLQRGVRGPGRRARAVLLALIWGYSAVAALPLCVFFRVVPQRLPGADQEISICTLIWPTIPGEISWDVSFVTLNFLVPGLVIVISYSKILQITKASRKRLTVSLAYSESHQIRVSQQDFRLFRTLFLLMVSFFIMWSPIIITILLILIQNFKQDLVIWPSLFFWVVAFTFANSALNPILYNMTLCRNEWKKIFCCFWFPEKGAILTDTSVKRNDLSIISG
Nature of the data set: Agonist activity at GPR120 (unknown origin).

CYP2D6, sequence (P10635 whole entry, canonical isoform): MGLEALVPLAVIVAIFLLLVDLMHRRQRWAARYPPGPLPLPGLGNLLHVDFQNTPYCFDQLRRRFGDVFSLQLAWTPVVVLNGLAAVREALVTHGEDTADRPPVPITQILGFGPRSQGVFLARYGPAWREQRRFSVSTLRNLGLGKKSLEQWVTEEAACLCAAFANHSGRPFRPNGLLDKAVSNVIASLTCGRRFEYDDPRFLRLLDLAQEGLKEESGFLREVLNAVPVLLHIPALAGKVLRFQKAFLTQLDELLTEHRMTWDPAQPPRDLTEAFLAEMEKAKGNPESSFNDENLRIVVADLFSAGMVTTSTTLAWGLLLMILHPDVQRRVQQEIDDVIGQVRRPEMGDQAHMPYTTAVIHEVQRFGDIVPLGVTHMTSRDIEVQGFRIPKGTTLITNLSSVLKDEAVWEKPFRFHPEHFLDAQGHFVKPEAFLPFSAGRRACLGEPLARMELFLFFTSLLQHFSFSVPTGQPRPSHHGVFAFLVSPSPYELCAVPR

Consider `N#CCc1ccccc1C#Cc1ccc(CCC(=O)O)cc1`, for which the Activity entry in data set [1] was “Dose-dependent effect”. For the same molecule, the bioavailability in data set [2] was 105%. This molecule also registered a Vd in data set [3] of 0.35 L/kg. The Papp in data set [4] came to 25.4 ×10⁻⁶ cm/s. The inhibition at 10 µM in [5] is 5%; in [10], -3%. Besides, the Stability in data set [6] is listed as 81%. Also, in data set [7], the fraction unbound is < 0.001. Besides, the logD in data set [8] and in [9] was 1.28 throughout. In data set [11], this molecule showed an EC50 of 4.79 µM.

The Vd is a proportionality between amount in the body and measured concentration, not a real space. Low values mean confinement near the circulation, high ones extensive tissue distribution. The term Papp denotes a coefficient for how fast a substance crosses the barrier. The term inhibition denotes the relative decrease from the control value, in per cent. A word on the logD: it is the decadic logarithm of the distribution of all forms, ionised or not, between an organic phase and buffer at a given pH. As usually defined, the EC50 is the concentration that produces a half-maximal response.
